Assay results pooled from the literature.
Observed: cell growth or viability

Structure (SMILES) | cell line | test | conditions | IC50 [µM]
Clc1ccc(-c2cc(CNc3cccc4cccnc34)on2)c(Cl)c1 | Z-138 | MTS | 72 h | 27.9
COc1cc(N=C2C(=O)N(Cc3ccccc3)c3ccccc32)cc(OC)c1 | B16 | MTT | 48 h | 0.57
N#Cc1ccc(-c2cc(COc3cc(C(F)(F)F)nc4ccccc34)on2)cc1 | Z-138 | MTS | 72 h | 36.7
Cc1cc2c(C(=O)O)cccc2n1-c1nc2c(c(NCc3ccccc3)n1)CCCN2 | BXPC-3 |  | 72 h | 0.7
COc1cc([C@@H]2c3cc4c(cc3[C@@H](O[C@@H]3O[C@@H]5CO[C@@H](C)O[C@H]5[C@H](O)[C@H]3O)[C@H]3COC(=O)[C@H]23)OCO4)cc(OC)c1O | Z-138 | MTS | 72 h | 0.03
O=c1[nH]cc(F)c(=O)[nH]1 | DLD-1 | MTT | 72 h | 2.68
CC(C)c1cccc(C(C)C)c1N=C1C(=O)N(Cc2ccc(Br)cc2)c2ccccc21 | B16 | MTT | 48 h | 34.2
Cc1cc2c(C(N)=O)cccc2n1-c1nc2c(c(NCc3ccccc3)n1)CCCN2 | BXPC-3 |  | 72 h | 0.8
c1ccc(-c2cc(CNc3cccc4cccnc34)on2)nc1 | Z-138 | MTS | 72 h | 28.2
CN1CCC(NC2CCc3[nH]c4c(C(N)=O)ccc(-c5ccccc5Cl)c4c3C2)CC1 (stereo not shown) | BXPC-3 |  | 96 h | 0.0347
O=C1Nc2ccccc2C1=Nc1ccccc1I | B16 | MTT | 48 h | 7.38
c1ccc(-c2cc(CNc3cccc4cccnc34)on2)cc1 | Z-138 | MTS | 72 h | 35.3
O=C(CSc1nc2ccccc2s1)N/N=C/c1ccc(OCC(=O)Nc2ccc(Br)cc2)cc1 | Z-138 | MTS | 72 h | > 100
Cc1cccc(N=C2C(=O)N(Cc3cccc(Cl)c3)c3ccccc32)c1 | B16 | MTT | 48 h | 6.71
O=C(CSc1nc2ccccc2s1)N/N=C/c1ccc(OCC(=O)Nc2cccc(Br)c2)cc1 | Z-138 | MTS | 72 h | > 100
O=C1Nc2ccccc2C1=Nc1cccc(Cl)c1 | B16 | MTT | 48 h | > 100
CONC(=O)c1cccc2c1cc(C)n2-c1nc2c(c(NCc3ccccc3)n1)CCCN2 | ARP-1 |  | 72 h | 2.1
O=C1C(=Nc2ccccc2I)c2ccccc2N1Cc1cccc(Cl)c1 | B16 | MTT | 48 h | 5.86
O=c1cc(OCc2cc(-c3ccc(C(F)(F)F)cc3)no2)c2ccccc2o1 | Z-138 | MTS | 72 h | > 100
